This is an account of results in ChEMBL document CHEMBL1121727, “Synthesis and biological activity of certain derivatives of oxazinomycin and related oxadiazole nucleosides” (J Med Chem, 1981).

pIC50: −log10 of the molar value. Active and inactive are the calls of the source. No cut-off for these calls is given here.

One assay has as its system HeLa. The assay can be described thus: Antitumor activity against HeLa cells. In kind it is functional, cell-based. The settings on record: Homo sapiens.
Assay [1] concerns L1210. Description: Antitumor activity against L1210 cells. In kind it is functional, cell-based. The settings on record: Mus musculus.
The subject of assay [2] is L1210. Description: Inhibition of RNA, DNA, and protein synthesis in L1210 cells at 8*10e-7 M.
Assay [3] deals with L1210. The assay can be described thus: Antitumor activity against L1210 cells; Inactive. The settings on record: Mus musculus. In kind it is functional, cell-based.
Assay [4] concerns Human alphaherpesvirus 1. Description: In vitro antiviral activity against herpes simplex virus/1(HSV/1) expressed as viral rating (VR); Inactive. In kind it is functional, organism-based. An outline of the steps: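 Tested in vitro in KB cells infected with HSV type 1 at 1000 to 1 μg/mL. Plates were incubated 72 h at 37 °C, and inhibition of viral cytopathic effect was scored as a virus rating (VR). VR ≥ 0.5 was taken as moderate to definite activity. Ribavirin and acyclovir served as controls.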

The subject of the next assay is P388. The assay can be described thus: Antitumor activity against leukemia P388 cells; Inactive. In kind it is functional, cell-based. The settings on record: Mus musculus.
For assay [5], the system named is Human alphaherpesvirus 1. The assay can be described thus: In vitro antiviral activity against herpes simplex virus/1(HSV/1) expressed as viral rating (VR). In kind it is functional. The essentials: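 Antiviral assay in KB cells against HSV type 1 over 1000 to 1 μg/mL. Inhibition of viral cytopathic effect was read after 72 h at 37 °C and scored as virus rating (VR). VR ≥ 0.5 was taken as moderate to definite activity. Ribavirin and acyclovir served as controls.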

As for `O=c1[nH]c(=O)c([C@@H]2O[C@H](CO)[C@@H](O)[C@H]2O)co1`, the negative-log IC50 (pIC50) in the assay with HeLa was 6.30; with L1210 [1], 6.52. The molecule also showed an Inhibition in the assay with L1210 [2] of 5%.
Take `O=c1[nH]c(=O)n([C@H]2C[C@H](O)[C@@H](CO)O2)o1`: the outcome in the assay with L1210 [3] and in the assay on P388 was inactive. For the same molecule, in the assay with Human alphaherpesvirus 1 [4], the VR result was “inactive”.
Take `O=c1[nH]c(=O)n(C2O[C@H](CO)[C@@H](O)[C@H]2O)o1` (some centres not stated): the outcome in the assay on L1210 [3] and in the assay on P388 was inactive. In the assay on Human alphaherpesvirus 1 [5], this molecule returned a VR of 0.65.
For `O=c1[nH]oc(=O)[nH]1`, the result with L1210 [3] and with P388 was inactive. Also, the VR entry in the assay with Human alphaherpesvirus 1 [4] was “inactive”.
For the molecule `Nc1nc2c(ncn2COCCO)c(=O)[nH]1` [ACYCLOVIR], the VR with Human alphaherpesvirus 1 [5] was determined as 1.4.
Turning to `O=c1[nH]c(=O)c([C@@H]2O[C@H](COP(=O)(O)O)[C@@H](O)[C@H]2O)co1`, the outcome in the assay on L1210 [3] and in the assay on P388 was inactive.
As for `C[C@H]1OC(c2coc(=O)[nH]c2=O)[C@H](O)[C@@H]1O` (some centres not stated), the result in the assay with L1210 [3] and in the assay with P388 was inactive.
In the case of `O=c1nc2c(co1)[C@@H]1O[C@H](CO)[C@@H](O)[C@@H]1O2`, the result with L1210 [3] and with P388 was inactive.
Take `CC(=O)O[C@H]1C[C@H](c2coc(=O)[nH]c2=O)O[C@@H]1CO`: the outcome with L1210 [3] and with P388 was inactive.
As for `NC(=O)c1ncn([C@@H]2O[C@H](CO)[C@@H](O)[C@H]2O)n1` [RIBAVIRIN], the VR with Human alphaherpesvirus 1 [5] stood at 1.2.

By pIC50 is commonly meant −log10 of the IC50, conventionally taken in molar units. Read a low pIC50 as a high IC50. Broadly, the Inhibition is the drop in the measured response relative to a control, in per cent.
